Assay results taken from ChEMBL document CHEMBL5325402, “Exploration of novel hexahydropyrrolo[1,2-e]imidazol-1-one derivatives as antiviral agents against ZIKV and USUV” (Eur J Med Chem, 2023).
≈ marks a conversion by molar mass, not a printed value. Calls of active or inactive are those of the source. No cut-off for these calls is given here.

How the values were obtained:
[1] = Solubility in DMSO at 25 degreeC; assay type: physicochemical
[2] = Cytotoxicity against human A549 cells infected with USUV 3345 isolate Arb276 pretreated with virus for 1 hr followed by infection of cells with compound treated-virus for 20 hrs by MTS assay; assay type: toxicity, cell-based
Procedure, shortened: (§1)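 MTS viability assay. Cells were treated under the same conditions as the antiviral assays. Absorbance was expressed as % of medium-only cells, and CC50 was derived from the curve. Seeding densities were 1.2 × 10^4/well for Vero, 1.3 × 10^4/well for A549 and 1.6 × 10^4/well for Huh7. DMEM with 2% FBS.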

Usutu virus [3] = assay: Antiviral activity against USUV 3345 isolate Arb276 infected in human Huh-7 cells assessed as reduction in viral replication pretreated with virus for 1 hr followed by infection of cells with compound treated-virus for 20 hrs by focus reduction assay; assay type: functional, organism-based; settings: Usutu virus, 3345, Huh-7; for EC90: time 21 hrs
Procedure, shortened: (§2)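 Dose-response: serial dilutions (100 to 0.13 μM) preincubated 1 h at 37 °C with virus (MOI 0.02), then added to cells for 20 h (USUV) or 30 h (ZIKV) in 2% FBS DMEM. Cells per well: Vero 1.2 × 10^4, A549 1.3 × 10^4, Huh7 1.6 × 10^4. Foci immunostained and counted. EC50/EC90 fitted by variable-slope sigmoidal curve, mean of three independent experiments.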

[4] = Cytotoxicity against African green monkey Vero cells infected with USUV 3345 isolate Arb276 pretreated with virus for 1 hr followed by infection of cells with compound treated-virus for 20 hrs by MTS assay; assay type: toxicity, cell-based; settings: chlorocebus sabaeus; procedure, shortened: as §1
Usutu virus [5] = assay: Antiviral activity against USUV 3345 isolate Arb276 infected in African green monkey Vero cells assessed as viral growth inhibition at 11 to 100 uM pretreated with virus for 1 hr followed by infection of cells with compound treated-virus for 20 hrs by focus reduction assay relative to control; assay type: functional; settings: dose 11-100 µM, time 21 hrs
Procedure, shortened: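 Virus (MOI 0.02) preincubated with compound 1 h at 37 °C, then mixture put on Vero cells (1.2 × 10^4/well, seeded the day before) in DMEM with 2% FBS for 30 h (ZIKV) or 20 h (USUV) at 37 °C. Fixed in cold acetone-methanol, foci immunostained with anti-flavivirus E 4G2 antibody and counted. % infection is relative to DMSO-treated wells. Screen used 100, 33 and 11 μM.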

Zika virus [6] = assay: Antiviral activity against ZIKV MR766 infected in African green monkey Vero cells assessed as viral growth inhibition at 0.13 to 100 uM treated immediately after viral infection for 30 hrs by time of addition assay; assay type: functional, organism-based; settings: dose 0.13-100 µM
Procedure, shortened: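 Time-of-addition assay in Vero. Serial dilutions (100 to 0.13 μM) were added to cells 24 h or 2 h before infection, during the 2 h infection, or post-infection for 24 h (USUV) or 30 h (ZIKV). Cells were fixed in cold acetone-methanol (50:50) and infected cells detected by indirect immunostaining. EC50/EC90 came from variable-slope sigmoidal fits; mean of three independent experiments.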

Zika virus [7] = assay: (§3) Antiviral activity against ZIKV MR766 infected in African green monkey Vero cells assessed as reduction in viral replication pretreated with virus for 1 hr followed by infection of cells with compound treated-virus for 30 hrs by focus reduction assay; assay type: functional, organism-based; settings: for EC90: time 31 hrs
Zika virus [8] = assay: as §3, with “plaque formation” for “viral replication”, “2 hrs and further treatment of compound for 72” for “30”, “crystal violet staining based” for “focus reduction”; assay type: functional, organism-based; settings: time 75.0 hrs
Procedure, shortened: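 Plaque reduction assay. Vero cells were seeded 6 × 10^4/well. ZIKV (MOI 0.005) was preincubated with serial compound dilutions for 1 h at 37 °C, then adsorbed on cells for 2 h. After two washes, cells were overlaid with 1.2% methylcellulose in DMEM for 72 h, then fixed and stained with 0.1% crystal violet for 30 min. Plaques counted; EC50/EC90 from variable-slope sigmoidal fits.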

Usutu virus [9] = assay: Antiviral activity against USUV 3345 isolate Arb276 infected in African green monkey Vero cells assessed as titer reduction in viral progeny production at 15 uM treated for 2 hrs followed by virus removal and subsequent addition of medium containing compound measured after 48 hrs by focus reduction assay; assay type: functional, organism-based; settings: time 50.0 hrs
Procedure, shortened: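 Vero cells seeded 6.5 × 10^4/well, exposed in duplicate for 2 h at 37 °C to virus (MOI 0.1) mixed with compound at 5 or 15 μM. After three washes, medium containing compound was added for 48 h. Supernatants were clarified and titred on Vero by focus reduction (USUV, FFU/ml) or plaque assay (ZIKV, PFU/ml). DMSO-matched infected controls; mean of three experiments.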

Usutu virus [10] = assay: Antiviral activity against USUV 3345 isolate Arb276 infected in human A549 cells assessed as reduction in viral replication pretreated with virus for 1 hr followed by infection of cells with compound treated-virus for 20 hrs by focus reduction assay; assay type: functional, organism-based; settings: Usutu virus, 3345, A549; for EC90: time 21 hrs; procedure, shortened: as §2

| Compound | solubility [1] [mg/mL] | CC50 at 21 h [2] [µM] | EC50 (Usutu virus [3]) [µM] | EC90 (Usutu virus [3]) [µM] | CC50 at 21 h [4] [µM] | inhibition (INH) (Usutu virus [5]) [%] | Activity (Zika virus [6]) | EC50 (Zika virus [7]) [µM] | EC90 (Zika virus [7]) [µM] | Activity (Zika virus [8]) | Activity (Usutu virus [9]) | EC50 (Usutu virus [10]) [µM] | EC90 (Usutu virus [10]) [µM] |
| --- | --- | --- | --- | --- | --- | --- | --- | --- | --- | --- | --- | --- | --- |
| O=C1[C@@H]2CCCN2[C@@H](c2ccc([C@H]3C[C@@H](O)[C@@H](CO)O3)cc2)N1c1ccc([N+](=O)[O-])cc1 | 96 (≈ 218 mM) | > 500 | 3.91 | 5.77 | > 500 | 100 | Active | 7.96 | 12.3 | Active | Active | 6.42 | 12 |
| O=C1C[C@H](c2ccc([C@H]3N(c4ccc([N+](=O)[O-])cc4)C(=O)[C@@H]4CCCN43)cc2)O[C@@H]1CO | 130 (≈ 297 mM) | > 500 | 4 | 6.28 | > 500 | 100 | Active | 9.73 | 15.4 | Active | Active | 6.82 | 15.2 |
